From ChEMBL document CHEMBL3758146, “Synthesis and biological evaluation of quinazolin-4(3H)-one derivatives bearing dithiocarbamate side chain at C2-position as potential antitumor agents” (Eur J Med Chem, 2016)
Active and inactive are the calls of the source. No cut-off for these calls is given here.

What was measured:
[1] = tested on: HT-29; test: Cell cycle arrest in human HT-29 cells assessed as accumulation at G0/G1 phase at IC50 after 24 hrs by propidium iodide staining based FACS analysis (reference value: 50.25 +/- 1.19%); type: functional
[2] = tested on: HT-29; test: Induction of spindle assembly checkpoint in human HT-29 cells assessed as mitotic index after 2 hrs by immunostaining assay (reference value: 2.47 +/- 0.71); type: functional
[3] = tested on: HT-29; test: Induction of spindle assembly checkpoint in human HT-29 cells assessed as mitotic index after 16 hrs by immunostaining assay (reference value: 2.87 +/- 0.82); type: functional
[4] = tested on: HT-29; test: Cell cycle arrest in human HT-29 cells assessed as accumulation at G2/M phase at IC50 after 24 hrs by propidium iodide staining based FACS analysis (reference value: 16.7 +/- 1.55%); type: functional
[5] = tested on: HT-29; test: Induction of spindle assembly checkpoint in human HT-29 cells assessed as mitotic index after 8 hrs by immunostaining assay (reference value: 2.81 +/- 0.82); type: functional
[6] = tested on: HT-29; test: Cell cycle arrest in human HT-29 cells assessed as accumulation at S phase at IC50 after 24 hrs by propidium iodide staining based FACS analysis (reference value: 33.05 +/- 2.22%); type: functional
[7] = tested on: HT-29; test: Induction of spindle assembly checkpoint in human HT-29 cells assessed as mitotic index after 4 hrs by immunostaining assay (reference value: 3.13 +/- 1.01); type: functional
[8] = tested on: HT-29; test: Antiproliferative activity against human HT-29 cells after 72 hrs by MTS assay; type: functional, cell-based; conditions: HT-29, 72 h
Summary of the method: (§1)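 MTS (CellTiter 96 AQueous One) read-out after 72 h exposure; compounds first screened at 50 µM, with ≥50% inhibition versus vehicle-treated cells counted as active. Actives were then tested at various concentrations to give IC50 (concentration causing 50% proliferation inhibition). Triplicate wells, three independent experiments, mean ± SD. 5-FU as positive control.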

[9] = tested on: HT-29; test: Induction of DNA damage in human HT-29 cells assessed as increase in gamma-H2AX protein level after 1 to 2 hrs by Western blot analysis; type: functional, cell-based
Summary of the method: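 Total lysates of HT29 cells treated 1 or 2 h, with CPT (2 µM) and DMSO diluent as comparators, immunoblotted for γ-H2AX (15 kDa), with β-actin (42 kDa) as loading control probed on a separate section of the same membrane.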

[10] = Antiproliferative activity against human HCT116 cells after 72 hrs by MTS assay; type: functional, cell-based; conditions: HCT-116, 72 h; summary of the method: as §1
[11] = tested on: A549; test: Antiproliferative activity against human A549 cells after 72 hrs by MTS assay; type: functional, cell-based; conditions: A549, 72 h; summary of the method: as §1
[12] = tested on: MCF7; test: Antiproliferative activity against human MCF7 cells after 72 hrs by MTS assay; type: functional, cell-based; conditions: MCF7, 72 h; summary of the method: as §1
[13] = tested on: HT-29; test: Upregulation of phosphorylated BubR1 level in human HT-29 cells after 16 hrs by immuno-blot analysis; type: functional, cell-based
[14] = molecular target: T1, Tubulin (Sus scrofa) (UniProt P02554+P02550); test: Induction of porcine neuronal tubulin polymerization at 15 uM after 60 mins by spectrometric analysis; type: protein assay
T1 sequence (P02550 whole entry, looked up): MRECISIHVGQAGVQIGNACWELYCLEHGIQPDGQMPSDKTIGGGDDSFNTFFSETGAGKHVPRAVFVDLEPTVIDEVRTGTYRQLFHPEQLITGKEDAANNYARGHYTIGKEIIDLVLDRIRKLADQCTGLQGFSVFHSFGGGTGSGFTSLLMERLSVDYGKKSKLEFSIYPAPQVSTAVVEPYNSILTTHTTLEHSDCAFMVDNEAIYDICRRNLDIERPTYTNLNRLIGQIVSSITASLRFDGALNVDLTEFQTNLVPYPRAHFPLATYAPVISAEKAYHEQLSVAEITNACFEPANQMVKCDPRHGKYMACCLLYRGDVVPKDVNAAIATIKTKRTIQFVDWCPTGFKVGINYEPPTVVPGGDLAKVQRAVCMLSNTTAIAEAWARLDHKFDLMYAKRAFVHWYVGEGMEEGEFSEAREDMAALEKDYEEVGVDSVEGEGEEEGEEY
T1 sequence (P02554 whole entry, looked up): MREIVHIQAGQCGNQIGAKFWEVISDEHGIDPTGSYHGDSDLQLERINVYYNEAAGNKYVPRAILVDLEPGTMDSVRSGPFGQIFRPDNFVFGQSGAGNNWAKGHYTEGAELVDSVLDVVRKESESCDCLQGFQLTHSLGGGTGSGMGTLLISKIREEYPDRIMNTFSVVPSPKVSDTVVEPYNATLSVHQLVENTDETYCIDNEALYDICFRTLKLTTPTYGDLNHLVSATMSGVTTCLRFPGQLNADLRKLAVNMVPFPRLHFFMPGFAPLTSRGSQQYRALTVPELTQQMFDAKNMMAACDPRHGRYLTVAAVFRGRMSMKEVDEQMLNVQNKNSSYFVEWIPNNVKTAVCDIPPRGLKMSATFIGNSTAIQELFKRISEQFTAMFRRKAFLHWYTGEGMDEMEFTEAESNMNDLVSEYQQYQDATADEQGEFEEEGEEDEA
Summary of the method: (§2)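 Cell-free tubulin polymerization run by a commercial kit protocol; assembly followed as rise in absorbance at 340 nm over 60 min at 37 °C, with Taxol as reference.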

[15] = molecular target: T1, Tubulin (Sus scrofa); test: Induction of porcine neuronal tubulin polymerization at 10 uM after 60 mins by spectrometric analysis; type: protein assay; summary of the method: as §2
[16] = tested on: HT-29; test: Induction of DNA damage in human HT-29 cells assessed as gamma-H2AX foci formation after 1 to 2 hrs by DAPI staining based indirect immunofluorescence assay; type: functional, cell-based
Summary of the method: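 HT29 cells treated 1 or 2 h alongside CPT (2 µM) and DMSO diluent, fixed, immunostained with mouse monoclonal anti-γ-H2AX (clone JBW301, 1:1500) and counterstained with DAPI for DNA; γ-H2AX foci scored by indirect immunofluorescence.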

[17] = tested on: HeLa; test: Antiproliferative activity against human HeLa cells after 72 hrs by MTS assay; type: functional, cell-based; summary of the method: as §1
[18] = tested on: HT-29; test: Induction of DNA damage in human HT-29 cells assessed as gamma-H2AX foci formation at 2 uM after 1 to 2 hrs by DAPI staining based indirect immunofluorescence assay; type: functional, cell-based
Summary of the method: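 HT29 cells exposed 1 or 2 h, DMSO as diluent control. After fixation, cells immunostained with mouse monoclonal anti-γ-H2AX (clone JBW301, 1:1500) and DNA counterstained with DAPI. γ-H2AX foci scored by indirect immunofluorescence.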

[19] = tested on: HT-29; test: Induction of DNA damage in human HT-29 cells assessed as increase in gamma-H2AX protein level at 2 uM after 1 to 2 hrs by Western blot analysis; type: functional, cell-based
Summary of the method: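 HT29 cells treated 1 or 2 h, DMSO as diluent control. Total lysates immunoblotted for γ-H2AX (15 kDa), with β-actin (42 kDa) as loading reference; both probed on separate sections of one membrane.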

[20] = tested on: MCF7; test: Cytotoxicity against human MCF7 cells assessed as growth inhibition after 48 hrs by sulforhodamine B assay; type: functional, cell-based; conditions: MCF7, 48 h
[21] = tested on: CA46; test: Cytotoxicity against human CA46 cells assessed as growth inhibition after 24 hrs by coulter counter analysis; type: functional, cell-based; conditions: CA46, 24 h
[22] = tested on: HT-29; test: Cell cycle arrest in human HT-29 cells assessed as accumulation at S phase at 0.18 uM after 24 hrs by propidium iodide staining based FACS analysis (reference value: 33.05 +/- 2.22%); type: functional
[23] = tested on: HT-29; test: Cell cycle arrest in human HT-29 cells assessed as accumulation at G0/G1 phase at 0.18 uM after 24 hrs by propidium iodide staining based FACS analysis (reference value: 50.25 +/- 1.19%); type: functional
[24] = tested on: HT-29; test: Cell cycle arrest in human HT-29 cells assessed as accumulation at G2/M phase at 0.18 uM after 24 hrs by propidium iodide staining based FACS analysis (reference value: 16.7 +/- 1.55%); type: functional

Structure (SMILES)	IC50 [8]	IC50 [10]	IC50 [11]	IC50 [12]	IC50 [17]	other results
O=c1[nH]cc(F)c(=O)[nH]1 [FLUOROURACIL]						Activity [1]: 5.42%; Activity_index [2]: 2.28; Activity_index [3]: 0.23; Activity [4]: 3.48%; Activity_index [5]: 0.29; Activity [6]: 91.11%; Activity_index [7]: 2.09
COc1ccc(CNC(=S)SCc2nc3ccccc3c(=O)[nH]2)cc1	5.53 µM	22.7 µM	7.27 µM	10.9 µM	12.2 µM	Activity [9]: inactive; Activity [1]: 16.45%; Activity_index [2]: 4.66; Activity_index [3]: 37.85; Activity [4]: 55.31%; Activity [13]: Active; Activity [14]: Active; Activity_index [5]: 10.15; Activity [15]: inactive; Activity [16]: inactive; Activity [6]: 28.25%; Activity_index [7]: 7.75
CC[C@@]1(O)C(=O)OCc2c1cc1n(c2=O)Cc2cc3ccccc3nc2-1 [CAMPTOTHECIN]						Activity [18]: Active; Activity_index [2]: 1.55; Activity [19]: Active; Activity_index [5]: 0.33; Activity_index [7]: 1.11
COc1ccc(CNC(=S)SCc2nc3ccccc3c(=O)[nH]2)c(OC)c1	10.1 µM	25.5 µM	10.5 µM	13.5 µM	16 µM	
COc1cc(CNC(=S)SCc2nc3ccccc3c(=O)[nH]2)cc(OC)c1OC	7.16 µM	17.3 µM	10.4 µM	8.97 µM	22.9 µM	
O=c1[nH]c(CSC(=S)NCc2ccc3c(c2)OCO3)nc2ccccc12	19.3 µM	34.2 µM	44.6 µM	21.7 µM	20.3 µM	
O=c1[nH]c(CSC(=S)NCc2ccncc2)nc2ccccc12	16 µM	6.67 µM	6.13 µM	16.1 µM	12.5 µM	
O=c1[nH]c(CSC(=S)NCc2ccc(Cl)cc2Cl)nc2ccccc12	11.4 µM	29.7 µM	12.8 µM	> 50 µM	29 µM	
Cc1ccc(CNC(=S)SCc2nc3ccccc3c(=O)[nH]2)cc1	16.3 µM	23.2 µM	32.6 µM	21.4 µM	20.7 µM	
O=c1[nH]c(CSC(=S)NCc2ccccc2F)nc2ccccc12	16.4 µM	20.3 µM	21.2 µM	20.5 µM	13.2 µM	
COC(=O)Nc1nc2cc(C(=O)c3cccs3)ccc2[nH]1 [NOCODAZOLE]						Activity_index [2]: 5.22; Activity_index [3]: 64.81; Activity_index [5]: 25.61; Activity_index [7]: 11.4
O=c1[nH]c(CSC(=S)NCc2cccnc2)nc2ccccc12	14.2 µM	11.2 µM	14.8 µM	20.2 µM	11 µM	
O=c1[nH]c(CSC(=S)NCc2ccc(Br)cc2)nc2ccccc12	32.3 µM	45.3 µM	18.2 µM	39.2 µM	22.9 µM	
O=c1[nH]c(CSC(=S)NCc2cccs2)nc2ccccc12	16.1 µM	16.1 µM	25.7 µM	23.9 µM	26.1 µM	
O=c1c2cc(Cl)ccc2nc(/C=C/c2ccccc2)n1-c1ncccn1						IC50 [20]: 340 nM; IC50 [21]: 1000 nM
O=c1[nH]c(CSC(=S)NCc2ccccc2)nc2ccccc12	14.5 µM	18.1 µM	23.7 µM	31.3 µM	10.7 µM	
O=c1[nH]c(CSC(=S)NCc2ccccn2)nc2ccccc12	> 50 µM	> 50 µM	> 50 µM	> 50 µM	> 50 µM	
O=c1[nH]c(CSC(=S)NCc2ccc(Cl)cc2)nc2ccccc12	> 50 µM	> 50 µM	> 50 µM	> 50 µM	> 50 µM	
O=c1[nH]c(CSC(=S)NCc2ccco2)nc2ccccc12	33.7 µM	24.6 µM	42.6 µM	> 50 µM	31.2 µM	
O=c1[nH]c(CSC(=S)NCc2ccc(C(F)(F)F)nc2)nc2ccccc12	16.5 µM	16.7 µM	12.9 µM	19.2 µM	28.4 µM	
O=c1[nH]c(CSC(=S)NCc2ccc(F)cc2)nc2ccccc12	18.6 µM	20.1 µM	10.7 µM	17.4 µM	21.2 µM	
O=c1[nH]c(CSC(=S)NCc2ccc([N+](=O)[O-])cc2)nc2ccccc12	17.2 µM	16.4 µM	11.4 µM	19.3 µM	28.4 µM	
O=c1[nH]c(CSC(=S)NCc2ccc(F)cc2F)nc2ccccc12	15.7 µM	22.3 µM	30.6 µM	20.4 µM	20.1 µM	
COc1ccccc1CNC(=S)SCc1nc2ccccc2c(=O)[nH]1	12.3 µM	30.6 µM	12 µM	14.8 µM	16.5 µM	
CC(=O)O[C@H]1C(=O)[C@@]2(C)[C@H]([C@H](OC(=O)c3ccccc3)[C@]3(O)C[C@H](OC(=O)[C@H](O)[C@@H](NC(=O)c4ccccc4)c4ccccc4)C(C)=C1C3(C)C)[C@]1(OC(C)=O)CO[C@@H]1C[C@@H]2O [PACLITAXEL]						Activity [22]: 17.6%; Activity [23]: 1.7%; Activity [13]: Active; Activity [24]: 80.71%
